Data set [1] is described as follows: Aqueous solubility of the compound after 1 hrs by HPLC-UV method. The note with it: deionized water. The class given is physicochemical. A digest of the protocol:
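Shaken in tubes at 25 °C for 1 h, protected from light, then filtered through 0.2 μm filters; filtrate diluted in deionized water and quantified by reversed-phase HPLC-UV (C18 column, room temperature, methanol/water 70:30 v/v, 1.0 mL min−1).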

In data set [2] the test system is HT-29. The data set can be described thus: Cytotoxicity against human HT-29 cells assessed as reduction in cell viability after 72 hrs by MTT assay. Format: functional, cell-based. Particulars: HT-29, 72 h. A digest of the protocol:
(§1)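 HT29 cells were cultured in RPMI-1640 with glutamine and 10% FBS, seeded at 2000–7500 cells/well, and exposed for 72 h to drug in DMSO (final DMSO <0.1%). MTT was added at 0.83 mg mL−1 final and incubated overnight, then cells were lysed in SDS/HCl and read at 570 nm. Survival was expressed as percent of drug-free control; five replicate wells.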
On the technique in general: Formazan colour is commonly taken as a measure of viable cells.

Data set [3] in a line: Cytotoxicity against HEK293FT cells assessed as reduction in cell viability up to 20 uM. The class given is cell-based. The note with it: human.
Data set [4] is described as follows: Cytotoxicity against HEK293FT cells expressing GLUT1 assessed as reduction in cell viability up to 20 uM. The class given is cell-based. Particulars: human.
Data set [5] can be described thus: Ratio of CA4 aqueous solubility to test compound aqueous solubility. The class given is physicochemical. Particulars: buffer.
In data set [6] the test system is HT-29. Kind of data set: […] for human HT-29 cells assessed as reduction in cell viability after 72 hrs by MTT assay. Format: functional. In a few lines: as §1
A short description of data set [7]: Toxicity in ip dosed DBA/2 mouse assessed as reduction in 15% body weight administered as daily dose for 3 days. Format: organism-based. The note with it: in vivo. In a few lines: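 Adult male DBA/2 mice were dosed i.p. at 10 mL kg−1, with 5 per group. Controls (n = 8) received saline. MTD was the dose allowing 15% median body-weight loss with no toxic deaths or marked change in general signs within 3 days.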

Another data set has as its system Mus musculus. The data set can be described thus: Ratio of compound MTD to CA4 MTD in ip dosed DBA/2 mouse assessed as reduction in 15% body weight administered as daily dose for 3 days. The class given is ADME, organism-based. Particulars: in vivo, 72 h.

Structures are written as SMILES. Converted amounts (≈) assume the structure as drawn.

For orientation: solubility means the concentration that dissolves in the medium under given conditions. A low value points to a poorly soluble substance. Usually IC50 stands for the concentration that gives 50% inhibition. In turn, `COc1ccc(/C=C\c2cc(OC)c(OC)c(OC)c2)cc1O[C@@H]1O[C@H](CO)[C@H](O)[C@H](O)[C@H]1O` came in with a solubility at 1 h in data set [1] of 2560 µg/mL (≈ 5.35 mM). Further, the IC50 with HT-29 [2] was determined as 39.3 µM. In addition, the Activity result in data set [3] and in data set [4] was “Toxic” in each case. For the same compound, the results for the Ratio (in data set [5]; with Mus musculus) were 853 and 34, respectively. Moreover, the “Ratio IC50” value in the data set with HT-29 [6] is 54.61. For the same compound, in data set [7], the MTD at 72 h was determined as 550 mg/kg.
For the compound `COc1ccc(/C=C\c2cc(OC)c(OC)c(OC)c2)cc1O[C@H]1O[C@H](CO)[C@@H](O)[C@H](O)[C@@H]1O`, the solubility at 1 h in data set [1] was 5890 µg/mL (≈ 12.3 mM). Further, in the data set on HT-29 [2], the IC50 was determined as 11.4 µM. In addition, the Activity entry in data set [3] and in data set [4] was “Toxic” throughout. The figures for the Ratio (in data set [5]; with Mus musculus) were 1963 and 16, respectively. Further, in the data set with HT-29 [6], the “Ratio IC50” value amounted to 15.89. Also, the MTD at 72 h in data set [7] was determined as 400 mg/kg.

The values are drawn from ChEMBL document CHEMBL4257448, “Deciphering the origins of molecular toxicity of combretastatin A4 and its glycoconjugates: interactions with major drug transporters and their safety profiles in vitro and in vivo” (Medchemcomm, 2017).
